Values after ≈ are worked out from the molar mass of the structure shown.
System: Enterococcus faecium
Assay: Antibacterial activity against copper, erythromycin, teracycline-resistant and vancomycin and teicoplanin-sensitive Enterococcus faecium ATCC BAA2127 assessed as bacterial growth inhibition after 16-20 hrs by broth microdilution method
Format: functional
Conditions: not given
Outline: (§1)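 CLSI broth microdilution in cation-adjusted Mueller Hinton II broth, triplicate. Cultures grown to OD600 about 0.60-0.80, diluted 100-fold; final inoculum 5×10^5 CFU/mL. Compounds from 5 mg/mL DMSO stock diluted in medium, final 2% (v/v) DMSO plus 0.25% (v/v) glacial acetic acid. Incubated 35 °C, 16-20 h, then MIC read.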

Q: For `CCSc1ccc(C2C(C(N)=O)=C(C)Nc3nc(SCc4ccccc4)nn32)cc1` (stereo not drawn), which MIC is on record?
A: 16 µg/mL (≈ 36.6 µM)

Q: For `CC1=C(C(N)=O)C(c2ccc(N(C)C)cc2)n2nc(SCc3ccc([N+](=O)[O-])cc3)nc2N1` (stereo not drawn), which MIC is on record?
A: 32 µg/mL (≈ 68.7 µM)

System: Enterococcus faecium
Assay: Antibacterial activity against vancomycin-susceptible Enterococcus faecium 119-39A assessed as bacterial growth inhibition after 16-20 hrs by broth microdilution method
Format: functional
Conditions: not given
Outline: as §1

Q: For `CCSc1ccc(C2C(C(N)=O)=C(C)Nc3nc(SCc4ccccc4)nn32)cc1` (stereo not drawn), which MIC is on record?
A: 8 µg/mL (≈ 18.3 µM)

Q: With `CC1=C(C(N)=O)C(c2ccc(N(C)C)cc2)n2nc(SCc3ccc([N+](=O)[O-])cc3)nc2N1` (stereo not drawn) as the molecule, how does the MIC read?
A: 16 µg/mL (≈ 34.4 µM)

System: Enterococcus faecium
Assay: Antibacterial activity against vancomycin and teicoplanin-resistant Enterococcus faecium ATCC 700221 isolated from human faeces assessed as bacterial growth inhibition after 16-20 hrs by broth microdilution method
Format: functional
Conditions: ATCC 700221, Feces
Outline: as §1, with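 “Broth” for “CLSI broth”, “broth, run to CLSI method,” for “broth,”, “Cells” for “Cultures”, “~0.60-0.80,” for “about 0.60-0.80,”, “stocks” for “stock”, “°C for” for “°C,”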

Q: Which MIC does the source give for `CC1=C(C(N)=O)C(c2ccc(N(C)C)cc2)n2nc(SCc3ccc([N+](=O)[O-])cc3)nc2N1` (stereo not drawn) here?
A: 8 µg/mL (≈ 17.2 µM)

System: Liver
Assay: Half life in human liver S9 at 10 uM after 60 mins by UPLC analysis
Format: ADME, subcellular, Liver S9 fraction
Conditions: s9, 1 h
Outline: (§2)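 Pooled human liver S9 (1 mg/mL) with 1 mM NADPH and 10 μM compound in sodium phosphate buffer (0.20 M phosphate, 0.15 M NaCl, pH 7.4), 37 °C for 60 min. Six time points quenched in acetonitrile with internal standard, analysed by UPLC-MRM. Half-life taken from first-order rate constant; CLint scaled with 45 mg protein/g liver and 20 g liver/kg. Run in duplicate.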

Q: Which t1/2 does the source give for `CCSc1ccc(C2C(C(N)=O)=C(C)Nc3nc(SCc4ccccc4)nn32)cc1` (stereo not drawn) here?
A: > 1 h

Q: Which t1/2 does the source give for `CC1=C(C(N)=O)C(c2ccc(N(C)C)cc2)n2nc(SCc3ccc([N+](=O)[O-])cc3)nc2N1` (stereo not drawn) here?
A: > 1 h

System: not listed separately
Assay: Apparent intrinsic clearance in human liver S9 at 10 uM after 60 mins by UPLC analysis
Format: ADME, subcellular, Liver S9 fraction
Conditions: read-out: CLH(app)
Outline: as §2

Q: With `CCSc1ccc(C2C(C(N)=O)=C(C)Nc3nc(SCc4ccccc4)nn32)cc1` (stereo not drawn) as the molecule, how does the CLint scaled at 10 µM read?
A: < 10.4 mL/min/kg

Q: For `CC1=C(C(N)=O)C(c2ccc(N(C)C)cc2)n2nc(SCc3ccc([N+](=O)[O-])cc3)nc2N1` (stereo not drawn), which CLint scaled at 10 µM is on record?
A: < 10.4 mL/min/kg

System: not listed separately
Assay: Induction of hemolysis in RBC (unknown origin) at 64 ug/ml
Conditions: erythrocytes

Q: Which Activity does the source give for `CCSc1ccc(C2C(C(N)=O)=C(C)Nc3nc(SCc4ccccc4)nn32)cc1` (stereo not drawn) here?
A: 46%

Q: For `CC1=C(C(N)=O)C(c2ccc(N(C)C)cc2)n2nc(SCc3ccc([N+](=O)[O-])cc3)nc2N1` (stereo not drawn), which Activity is on record?
A: 23%

System: Enterococcus faecium
Assay: microbe, parasite or virus in culture
Conditions: NCTC 7171

Q: With `CCSc1ccc(C2C(C(N)=O)=C(C)Nc3nc(SCc4ccccc4)nn32)cc1` (stereo not drawn) as the molecule, how does the MIC read?
A: 4 µg/mL (≈ 9.14 µM)

Q: Which MIC does the source give for `CC1=C(C(N)=O)C(c2c[nH]c3ccccc23)n2nc(SCc3ccccc3)nc2N1` (stereo not drawn) here?
A: > 128 µg/mL

Q: For `CC1=C(C(N)=O)C(c2ccc(SC(F)(F)F)cc2)n2nc(SCc3ccccc3)nc2N1` (stereo not drawn), which MIC is on record?
A: > 128 µg/mL

Q: Which MIC does the source give for `CC1=C(C(N)=O)C(c2ccc(F)cc2)n2nc(SCc3ccccc3)nc2N1` (stereo not drawn) here?
A: 128 µg/mL (≈ 324 µM)

Q: Which MIC does the source give for `COC(=O)c1nc2n(n1)C(c1ccc(N(C)C)cc1)C(C(N)=O)=C(C)N2` (stereo not drawn) here?
A: > 128 µg/mL

Q: For `COc1cc(C2C(C(=O)Nc3ccc(C)cc3C)=C(C)Nc3nc(SCc4ccccc4)nn32)ccc1O` (stereo not drawn), which MIC is on record?
A: 16 µg/mL (≈ 30.3 µM)

Q: Which MIC does the source give for `CSc1ccc(C2C(C(N)=O)=C(C)Nc3nc(SCc4ccccc4)nn32)cc1` (stereo not drawn) here?
A: > 128 µg/mL

Q: With `CC1=C(C(N)=O)C(c2cccs2)n2nc(SCc3ccccc3)nc2N1` (stereo not drawn) as the molecule, how does the MIC read?
A: > 128 µg/mL

Q: With `CC1=C(C(=O)Nc2ccccc2C)C(c2ccc(C)cc2)n2nc(SCc3cccc(C)c3)nc2N1` (stereo not drawn) as the molecule, how does the MIC read?
A: > 128 µg/mL

Q: For `COc1ccc(C2C3=C(CCCC3=O)Nc3nc(SCc4ccc(F)cc4)nn32)cc1OC` (stereo not drawn), which MIC is on record?
A: > 128 µg/mL

Q: For `CC1=C(C(N)=O)C(c2ccc(N(C)C)cc2)n2nc(SCc3ccc(C(=O)O)cc3)nc2N1` (stereo not drawn), which MIC is on record?
A: > 128 µg/mL

Q: Which MIC does the source give for `CCc1ccc(C2C(C(=O)Nc3ccccc3OC)=C(C)Nc3nc(SCc4ccccc4)nn32)cc1` (stereo not drawn) here?
A: > 128 µg/mL

Q: Which MIC does the source give for `CC1=C(C(N)=O)C(c2ccc([N+](=O)[O-])cc2)n2nc(SCc3ccccc3)nc2N1` (stereo not drawn) here?
A: 64 µg/mL (≈ 151 µM)

Q: Which MIC does the source give for `CC1=C(C(N)=O)C(c2ccc(N(C)C)cc2)n2ncnc2N1` (stereo not drawn) here?
A: > 128 µg/mL

Q: With `CC1=C(C(N)=O)C(c2ccc(O)cc2)n2nc(SCc3ccccc3)nc2N1` (stereo not drawn) as the molecule, how does the MIC read?
A: > 128 µg/mL

Q: With `CC1=C(C(=O)Nc2ccccc2)C(c2ccc(N(C)C)cc2)n2nc(SCc3ccccc3)nc2N1` (stereo not drawn) as the molecule, how does the MIC read?
A: 8 µg/mL (≈ 16.1 µM)

Q: For `CCOC(=O)c1nc2n(n1)C(c1ccc(N(C)C)cc1)C(C(N)=O)=C(C)N2` (stereo not drawn), which MIC is on record?
A: > 128 µg/mL

Q: For `CC1=C(C(N)=O)C(c2ccc(C(=O)O)cc2)n2nc(SCc3ccccc3)nc2N1` (stereo not drawn), which MIC is on record?
A: > 128 µg/mL

Q: With `CC1=C(C(N)=O)C(c2ccc(N(C)C)cc2)n2nc(SCCNC(=O)OCc3ccccc3)nc2N1` (stereo not drawn) as the molecule, how does the MIC read?
A: > 128 µg/mL

Q: Which MIC does the source give for `CC1=C(C(=O)Nc2ccc(C)cc2C)C(c2ccc(Cl)cc2)n2nc(C(=O)OC(C)C)nc2N1` (stereo not drawn) here?
A: 16 µg/mL (≈ 33.3 µM)

Q: Which MBC does the source give for `CC1=C(C(N)=O)C(c2ccc(N(C)C)cc2)n2nc(SCc3ccc([N+](=O)[O-])cc3)nc2N1` (stereo not drawn) here?
A: 16 µg/mL (≈ 34.4 µM)

Q: What about the MIC of the same molecule?
A: 4 µg/mL (≈ 8.59 µM)

Q: With `CC(=O)Nc1ccc(C2C(C(N)=O)=C(C)Nc3nc(SCc4ccccc4)nn32)cc1` (stereo not drawn) as the molecule, how does the MIC read?
A: 128 µg/mL (≈ 295 µM)

Q: For `CC1=C(C(N)=O)C(c2cccc(C(C)C)c2)n2nc(SCc3ccccc3)nc2N1` (stereo not drawn), which MIC is on record?
A: 16 µg/mL (≈ 38.1 µM)

Q: For `CCN(CC)CCOc1ccc(C2C(C(N)=O)=C(C)Nc3nc(SCc4ccccc4)nn32)cc1` (stereo not drawn), which MIC is on record?
A: > 128 µg/mL

Q: Which MIC does the source give for `CC1=C(C(=O)Nc2ccc(C)cc2C)C(c2cccs2)n2nc(SCc3cccc(Cl)c3)nc2N1` (stereo not drawn) here?
A: > 128 µg/mL

Q: With `CC1=C(C(N)=O)C(c2cccs2)n2ncnc2N1` (stereo not drawn) as the molecule, how does the MIC read?
A: > 128 µg/mL

Q: Which MIC does the source give for `CC1=C(C(=O)Nc2ccc(C)cc2C)C(c2ccc(C)cc2)n2nc(SCc3cccc(C)c3)nc2N1` (stereo not drawn) here?
A: > 128 µg/mL

Q: With `CC1=C(C(N)=O)C(c2ccc(CC(C)C)cc2)n2nc(SCc3ccccc3)nc2N1` (stereo not drawn) as the molecule, how does the MIC read?
A: 8 µg/mL (≈ 18.5 µM)

Q: For `CC1=C(C(N)=O)C(c2ccc(N(C)C)cc2)n2nc(SCc3ccc(C(F)(F)F)cc3)nc2N1` (stereo not drawn), which MIC is on record?
A: > 128 µg/mL

Q: With `CC1=C(C(=O)Nc2ccccc2)C(c2ccc(C)cc2)n2nc(SCc3ccccc3C)nc2N1` (stereo not drawn) as the molecule, how does the MIC read?
A: > 128 µg/mL

Q: Which MIC does the source give for `CC1=C(C(N)=O)C(c2ccc(C)cc2)n2nc(SCc3ccccc3)nc2N1` (stereo not drawn) here?
A: > 128 µg/mL

Q: For `CCOc1ccccc1C1C2=C(CCCC2=O)Nc2nc(SCc3ccc(C(=O)O)cc3)nn21` (stereo not drawn), which MIC is on record?
A: > 128 µg/mL

Q: For `CC1=C(C(N)=O)C(c2ccccc2)n2nc(SCc3ccccc3)nc2N1` (stereo not drawn), which MIC is on record?
A: > 128 µg/mL

Q: Which MIC does the source give for `CCc1cccc(C2C(C(N)=O)=C(C)Nc3nc(SCc4ccccc4)nn32)c1` (stereo not drawn) here?
A: 16 µg/mL (≈ 39.5 µM)

Q: For `CC1=C(C(N)=O)C(c2ncc[nH]2)n2nc(SCc3ccccc3)nc2N1` (stereo not drawn), which MIC is on record?
A: 32 µg/mL (≈ 87.1 µM)

Q: For `CC1=C(C(N)=O)C(c2ccc(N(C)C)cc2)n2nc(SCC(N)=O)nc2N1` (stereo not drawn), which MIC is on record?
A: > 128 µg/mL

Q: For `COc1ccc(C2C(C(=O)Nc3ccccc3C)=C(C)Nc3nc(SCc4cc(C)ccc4C)nn32)cc1` (stereo not drawn), which MIC is on record?
A: > 128 µg/mL

Q: For `CC1=C(C(N)=O)C(c2ccc(N(C)C)cc2)n2nc(SCc3ccc(OC(F)(F)F)cc3)nc2N1` (stereo not drawn), which MIC is on record?
A: > 128 µg/mL

Q: For `CC1=C(C(N)=O)C(c2ccsc2)n2nc(SCc3ccccc3)nc2N1` (stereo not drawn), which MIC is on record?
A: > 128 µg/mL

Q: With `CCc1ccc(C2C(C(N)=O)=C(C)Nc3nc(SCc4ccccc4)nn32)cc1` (stereo not drawn) as the molecule, how does the MIC read?
A: 8 µg/mL (≈ 19.7 µM)

Q: For `CC1=C(C(N)=O)C(c2ccc(Cl)cc2)n2nc(SCc3ccccc3)nc2N1` (stereo not drawn), which MIC is on record?
A: > 128 µg/mL

Reference: ChEMBL document CHEMBL3576783, “Synthesis and evaluation of 1,2,4-triazolo[1,5-a]pyrimidines as antibacterial agents against Enterococcus faecium” (J Med Chem, 2015)
